In ChEMBL document CHEMBL5303300, “EUbOPEN Chemogenomics Library - Multiplex” (2023):
Several values for one entry are separate records, joined by “and”; a condition that tells them apart may be missing. Equal values may be shown once.

Tests used:
Assay type in all cases: toxicity, cell-based
[1] = system: Fibroblast; assay: Multiplex assay against human fibroblast; details: number of replicates 2
How it was run: (§1)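 Compound was added to live cells that had been stained at seeding with Hoechst33342, BioTracker Green Microtubule Cytoskeleton Dye, MitoTracker Red and Annexin V Alexa Fluor 680, and imaging followed on a CQ1 microscope at 37°C and 5% CO2. CellPathfinder machine-learning gating divided cells into Hoechst high-intensity objects or normal cells, normal cells into healthy, pyknosed or fragmented nuclei, and pyknosed cells into mitotic or apoptotic. Tubulin, mitochondrial-mass and membrane-permeability phenotypes are per cents of healthy-nucleus cells.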

[2] = system: HEK-293T; assay: Multiplex assay against HEK293T; details: human, number of replicates 2; how it was run: as §1
[3] = system: U2OS; assay: Multiplex assay against U2OS; details: human, number of replicates 2; how it was run: as §1
[4] = 12 h, 1 µM, compound concentration 1 uM
[5] = 12 h, 10 µM, compound concentration 10 uM
[6] = 24 h, 1 µM, compound concentration 1 uM
[7] = 24 h, 10 µM, compound concentration 10 uM
[8] = 48 h, 1 µM, compound concentration 1 uM
[9] = 48 h, 10 µM, compound concentration 10 uM

Cc1cc(C2CCCNC2)ccc1Nc1ncc(Br)c(NCc2cccc3c2C(C)(C)C(=O)N3)n1 (stereo not given)
Population Apoptotic (%) [1, 4]: 58% and 42%
Population Fragmented Nuclei (%) [1, 4]: 10%
Population Healthy Nuclei (%) [1, 4]: 61% and 64%
Population Hoechst High Intensity Objects (%) [1, 4]: 0%
Population Membrane Permeable-Phenotype (%) [1, 4]: 13% and 5%
Population Mitochondria Different-Phenotype (%) [1, 4]: 5% and 3%
Population Mitotic Cells (%) [1, 4]: 42% and 57%
Population Normal (%) [1, 4]: 99% and 100%
Population Pyknosed Nuclei (%) [1, 4]: 27% and 25%
Population Tubulin-Different-Phenotype (%) [1, 4]: 50% and 49%
Total Cell Count [1, 4]: 184 and 193
Population Apoptotic (%) [1, 5]: 40% and 38%
Population Fragmented Nuclei (%) [1, 5]: 29% and 27%
Population Healthy Nuclei (%) [1, 5]: 59% and 56%
Population Hoechst High Intensity Objects (%) [1, 5]: 1% and 0%
Population Membrane Permeable-Phenotype (%) [1, 5]: 9% and 11%
Population Mitochondria Different-Phenotype (%) [1, 5]: 2% and 5%
Population Mitotic Cells (%) [1, 5]: 60% and 61%
Population Normal (%) [1, 5]: 98% and 99%
Population Pyknosed Nuclei (%) [1, 5]: 10% and 15%
Population Tubulin-Different-Phenotype (%) [1, 5]: 82% and 69%
Total Cell Count [1, 5]: 382 and 328
Population Apoptotic (%) [1, 6]: 57% and 62%
Population Fragmented Nuclei (%) [1, 6]: 8% and 14%
Population Healthy Nuclei (%) [1, 6]: 71% and 60%
Population Hoechst High Intensity Objects (%) [1, 6]: 0%
Population Membrane Permeable-Phenotype (%) [1, 6]: 3% and 7%
Population Mitochondria Different-Phenotype (%) [1, 6]: 6% and 12%
Population Mitotic Cells (%) [1, 6]: 42% and 38%
Population Normal (%) [1, 6]: 100% and 99%
Population Pyknosed Nuclei (%) [1, 6]: 20% and 25%
Population Tubulin-Different-Phenotype (%) [1, 6]: 43% and 46%
Total Cell Count [1, 6]: 198 and 199
Population Apoptotic (%) [1, 7]: 65% and 74%
Population Fragmented Nuclei (%) [1, 7]: 17% and 10%
Population Healthy Nuclei (%) [1, 7]: 59% and 62%
Population Hoechst High Intensity Objects (%) [1, 7]: 1% and 0%
Population Membrane Permeable-Phenotype (%) [1, 7]: 7% and 2%
Population Mitochondria Different-Phenotype (%) [1, 7]: 21% and 31%
Population Mitotic Cells (%) [1, 7]: 34% and 25%
Population Normal (%) [1, 7]: 98% and 99%
Population Pyknosed Nuclei (%) [1, 7]: 22% and 27%
Population Tubulin-Different-Phenotype (%) [1, 7]: 86% and 79%
Total Cell Count [1, 7]: 279 and 234
Population Apoptotic (%) [1, 8]: 70% and 65%
Population Fragmented Nuclei (%) [1, 8]: 11% and 16%
Population Healthy Nuclei (%) [1, 8]: 73% and 63%
Population Hoechst High Intensity Objects (%) [1, 8]: 0%
Population Membrane Permeable-Phenotype (%) [1, 8]: 3%
Population Mitochondria Different-Phenotype (%) [1, 8]: 3% and 9%
Population Mitotic Cells (%) [1, 8]: 29% and 34%
Population Normal (%) [1, 8]: 100%
Population Pyknosed Nuclei (%) [1, 8]: 15% and 20%
Population Tubulin-Different-Phenotype (%) [1, 8]: 39% and 30%
Total Cell Count [1, 8]: 180 and 175
Population Apoptotic (%) [1, 9]: 93% and 96%
Population Fragmented Nuclei (%) [1, 9]: 11% and 16%
Population Healthy Nuclei (%) [1, 9]: 40% and 48%
Population Hoechst High Intensity Objects (%) [1, 9]: 6% and 2%
Population Mitochondria Different-Phenotype (%) [1, 9]: 53% and 52%
Population Mitotic Cells (%) [1, 9]: 6% and 3%
Population Normal (%) [1, 9]: 93% and 97%
Population Pyknosed Nuclei (%) [1, 9]: 48% and 34%
Population Tubulin-Different-Phenotype (%) [1, 9]: 83% and 78%
Total Cell Count [1, 9]: 164 and 169
Population Apoptotic (%) [2, 4]: 54%
Population Fragmented Nuclei (%) [2, 4]: 4% and 2%
Population Healthy Nuclei (%) [2, 4]: 88% and 83%
Population Hoechst High Intensity Objects (%) [2, 4]: 12% and 15%
Population Membrane Permeable-Phenotype (%) [2, 4]: 2% and 1%
Population Mitochondria Different-Phenotype (%) [2, 4]: 46% and 53%
Population Mitotic Cells (%) [2, 4]: 45%
Population Normal (%) [2, 4]: 87% and 84%
Population Pyknosed Nuclei (%) [2, 4]: 7% and 13%
Population Tubulin-Different-Phenotype (%) [2, 4]: 94% and 92%
Total Cell Count [2, 4]: 482 and 397
Population Apoptotic (%) [2, 5]: 79% and 80%
Population Fragmented Nuclei (%) [2, 5]: 5% and 6%
Population Healthy Nuclei (%) [2, 5]: 89%
Population Hoechst High Intensity Objects (%) [2, 5]: 13% and 15%
Population Membrane Permeable-Phenotype (%) [2, 5]: 6% and 2%
Population Mitochondria Different-Phenotype (%) [2, 5]: 44% and 59%
Population Mitotic Cells (%) [2, 5]: 20%
Population Normal (%) [2, 5]: 86% and 84%
Population Pyknosed Nuclei (%) [2, 5]: 5% and 4%
Population Tubulin-Different-Phenotype (%) [2, 5]: 95%
Total Cell Count [2, 5]: 520 and 580
Population Apoptotic (%) [2, 6]: 67% and 55%
Population Fragmented Nuclei (%) [2, 6]: 8% and 5%
Population Healthy Nuclei (%) [2, 6]: 84% and 87%
Population Hoechst High Intensity Objects (%) [2, 6]: 14% and 13%
Population Membrane Permeable-Phenotype (%) [2, 6]: 1%
Population Mitochondria Different-Phenotype (%) [2, 6]: 39% and 34%
Population Mitotic Cells (%) [2, 6]: 32% and 44%
Population Normal (%) [2, 6]: 85% and 86%
Population Pyknosed Nuclei (%) [2, 6]: 7% and 6%
Population Tubulin-Different-Phenotype (%) [2, 6]: 89% and 88%
Total Cell Count [2, 6]: 567 and 602
Population Apoptotic (%) [2, 7]: 75% and 80%
Population Fragmented Nuclei (%) [2, 7]: 4% and 8%
Population Healthy Nuclei (%) [2, 7]: 89% and 85%
Population Hoechst High Intensity Objects (%) [2, 7]: 17% and 18%
Population Membrane Permeable-Phenotype (%) [2, 7]: 8% and 0%
Population Mitochondria Different-Phenotype (%) [2, 7]: 53% and 64%
Population Mitotic Cells (%) [2, 7]: 25% and 20%
Population Normal (%) [2, 7]: 82% and 81%
Population Pyknosed Nuclei (%) [2, 7]: 5%
Population Tubulin-Different-Phenotype (%) [2, 7]: 97% and 95%
Total Cell Count [2, 7]: 550 and 640
Population Apoptotic (%) [2, 8]: 26% and 35%
Population Fragmented Nuclei (%) [2, 8]: 12% and 9%
Population Healthy Nuclei (%) [2, 8]: 84% and 87%
Population Hoechst High Intensity Objects (%) [2, 8]: 18% and 20%
Population Membrane Permeable-Phenotype (%) [2, 8]: 2%
Population Mitochondria Different-Phenotype (%) [2, 8]: 13% and 17%
Population Mitotic Cells (%) [2, 8]: 73% and 65%
Population Normal (%) [2, 8]: 81% and 79%
Population Pyknosed Nuclei (%) [2, 8]: 3% and 2%
Population Tubulin-Different-Phenotype (%) [2, 8]: 73% and 85%
Total Cell Count [2, 8]: 832 and 880
Population Apoptotic (%) [2, 9]: 74% and 87%
Population Fragmented Nuclei (%) [2, 9]: 10% and 12%
Population Healthy Nuclei (%) [2, 9]: 77% and 70%
Population Hoechst High Intensity Objects (%) [2, 9]: 16% and 24%
Population Membrane Permeable-Phenotype (%) [2, 9]: 2% and 3%
Population Mitochondria Different-Phenotype (%) [2, 9]: 65% and 68%
Population Mitotic Cells (%) [2, 9]: 25% and 12%
Population Normal (%) [2, 9]: 83% and 75%
Population Pyknosed Nuclei (%) [2, 9]: 12% and 16%
Population Tubulin-Different-Phenotype (%) [2, 9]: 91%
Total Cell Count [2, 9]: 517 and 572
Population Apoptotic (%) [3, 4]: 50% and 63%
Population Healthy Nuclei (%) [3, 4]: 57% and 78%
Population Hoechst High Intensity Objects (%) [3, 4]: 0%
Population Membrane Permeable-Phenotype (%) [3, 4]: 31% and 29%
Population Mitochondria Different-Phenotype (%) [3, 4]: 9% and 19%
Population Mitotic Cells (%) [3, 4]: 50% and 36%
Population Normal (%) [3, 4]: 100%
Population Pyknosed Nuclei (%) [3, 4]: 10% and 11%
Population Tubulin-Different-Phenotype (%) [3, 4]: 65% and 44%
Total Cell Count [3, 4]: 56 and 99
Population Apoptotic (%) [3, 5]: 82% and 73%
Population Fragmented Nuclei (%) [3, 5]: 28% and 14%
Population Healthy Nuclei (%) [3, 5]: 42% and 69%
Population Hoechst High Intensity Objects (%) [3, 5]: 0%
Population Membrane Permeable-Phenotype (%) [3, 5]: 24% and 20%
Population Mitochondria Different-Phenotype (%) [3, 5]: 56% and 54%
Population Mitotic Cells (%) [3, 5]: 17% and 26%
Population Normal (%) [3, 5]: 100%
Population Pyknosed Nuclei (%) [3, 5]: 28% and 16%
Population Tubulin-Different-Phenotype (%) [3, 5]: 88% and 83%
Population Apoptotic (%) [3, 6]: 70% and 51%
Population Healthy Nuclei (%) [3, 6]: 54% and 72%
Population Hoechst High Intensity Objects (%) [3, 6]: 1% and 0%
Population Membrane Permeable-Phenotype (%) [3, 6]: 17% and 15%
Population Mitochondria Different-Phenotype (%) [3, 6]: 34% and 21%
Population Mitotic Cells (%) [3, 6]: 30% and 48%
Population Normal (%) [3, 6]: 98% and 100%
Population Pyknosed Nuclei (%) [3, 6]: 18% and 21%
Population Tubulin-Different-Phenotype (%) [3, 6]: 75% and 58%
Total Cell Count [3, 6]: 54 and 125
Population Apoptotic (%) [3, 7]: 88% and 66%
Population Fragmented Nuclei (%) [3, 7]: 27% and 10%
Population Hoechst High Intensity Objects (%) [3, 7]: 0%
Population Membrane Permeable-Phenotype (%) [3, 7]: 66% and 31%
Population Mitochondria Different-Phenotype (%) [3, 7]: 66% and 61%
Population Mitotic Cells (%) [3, 7]: 12% and 33%
Population Normal (%) [3, 7]: 100% and 99%
Population Pyknosed Nuclei (%) [3, 7]: 53% and 25%
Population Tubulin-Different-Phenotype (%) [3, 7]: 88% and 82%
Population Apoptotic (%) [3, 8]: 87% and 70%
Population Fragmented Nuclei (%) [3, 8]: 8% and 20%
Population Healthy Nuclei (%) [3, 8]: 74% and 64%
Population Hoechst High Intensity Objects (%) [3, 8]: 0% and 1%
Population Membrane Permeable-Phenotype (%) [3, 8]: 13% and 14%
Population Mitochondria Different-Phenotype (%) [3, 8]: 16% and 21%
Population Mitotic Cells (%) [3, 8]: 12% and 30%
Population Normal (%) [3, 8]: 100% and 98%
Population Pyknosed Nuclei (%) [3, 8]: 17% and 15%
Population Tubulin-Different-Phenotype (%) [3, 8]: 63% and 46%
Total Cell Count [3, 8]: 175 and 65
Population Apoptotic (%) [3, 9]: 91% and 87%
Population Fragmented Nuclei (%) [3, 9]: 19% and 8%
Population Hoechst High Intensity Objects (%) [3, 9]: 0% and 2%
Population Membrane Permeable-Phenotype (%) [3, 9]: 100% and 43%
Population Mitochondria Different-Phenotype (%) [3, 9]: 50% and 83%
Population Mitotic Cells (%) [3, 9]: 8% and 12%
Population Normal (%) [3, 9]: 100% and 97%
Population Pyknosed Nuclei (%) [3, 9]: 76% and 43%
Population Tubulin-Different-Phenotype (%) [3, 9]: 100% and 82%
